Test results reported in PMC8513424 (Laryngoscope Investigative Otolaryngology, 2021).
Read-outs that look alike come from different tables or passages of the source.

What was measured:
[1] = test system: patients with sporadic VS or meningioma; test: Pilot 2 safety and tolerability; type: in vivo, human
Outline: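 Phase 0 pre-surgical study: 40 mg of the test compound orally three times weekly for 3 weeks before planned VS/meningioma resection. Adults >18 y had ECOG 0-1, normal organ and marrow function, and could swallow capsules. Excluded were pregnancy, malabsorption, chronic corticosteroids, prolonged QT, active infection, and concurrent antineoplastic therapy or radiotherapy.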

[2] = test system: NF2‐associated or sporadic VS or meningiomas; test: Pilot 1 tumor volumetric measurement by MRI; type: in vivo, human
[3] = test system: NF2‐deficient benign meningioma Ben‐Men‐1 cells; conditions: cited from earlier work
[4] = Patient 1.1, 837 days on AR‐42, Left parieto‐occipital Meningioma
[5] = Patient 1.1, 837 days on AR‐42, Right neck Schwannoma
[6] = Patient 1.1, Left parieto‐occipital Meningioma
[7] = Patient 1.1, Right IAC Schwannoma
[8] = Patient 1.1, Right neck Schwannoma
[9] = Patient 1.2, 84 days on AR‐42, Right intradural C1 Meningioma
[10] = Patient 1.2, Left trigeminal Schwannoma
[11] = Patient 1.2, Right intradural C1 Meningioma
[12] = Patient 1.4, 275 days on AR‐42, Left IAC Schwannoma
[13] = Patient 1.4, 275 days on AR‐42, Left posterior fossa Meningioma
[14] = Patient 1.4, Left IAC Schwannoma
[15] = Patient 1.4, Left posterior fossa Meningioma
[16] = Patient 1.4, Let foramen magnum Meningioma
[17] = Patient 1.4, Right IAC Schwannoma
[18] = Patient 1.4, Right anterior falx Meningioma
[19] = Patient 1.5, 134 days on AR‐42, Right petroclinoid Meningioma
[20] = Patient 1.5, Right petroclinoid Meningioma
[21] = Patient 1.6, 58 days on AR‐42, Right IAC Schwannoma
[22] = Patient 1.6, Left IAC Schwannoma
[23] = Patient 1.6, Right IAC Schwannoma
[24] = Patient 1.7, Left IAC Schwannoma
[25] = Patient 1.7, Left prepontine cistern Meningioma
[26] = post‐treatment vs on AR‐42, of 11
[27] = pre‐treatment to on‐treatment, of 15

For `CC(C)[C@H](C(=O)Nc1ccc(C(=O)NO)cc1)c1ccccc1` [AR‐42], the “Arrhythmias or QT changes” value ([1]; Pilot 2, 40 mg) was “no arrhythmias or QT changes”, the “Grade 3 or 4 toxicities” value ([1]; Pilot 2, 3 weeks at 40 mg) was “no grade 3 or 4 toxicities” and the “Median on‐treatment estimated annual growth rate” value ([2]; 11 evaluable lesions) was 22%. For the same molecule, the “Median post‐treatment estimated annual growth rate” value ([2]; 11 evaluable lesions) was 10%, the “% Volume growth on Rx” value [2, 4] was 54% and the “On Rx response” value [2, 4] was “PD (progressive disease (>20% increase in volume))”. The “% Volume growth on Rx” value ([2]; Patient 1.1, 837 days on AR‐42, Right IAC Schwannoma) was −2%, the “% Volume growth on Rx” value [2, 5] was 52% and the “On Rx response” value [2, 5] was “PD (progressive disease (>20% increase in volume))”. The “Change in GR Pre to On Rx (%)” value [2, 6] was −128%, the “Change in GR Pre to post Rx” value [2, 6] was −26% and the “Est. annual growth rate On Rx (%)” value [2, 6] was 23%. The “Est. annual growth rate Post Rx” value [2, 6] was 125%, the “Change in GR Pre to On Rx (%)” value [2, 7] was −61% and the “Change in GR Pre to post Rx” value [2, 7] was −10%. For the same molecule, the “Est. annual growth rate On Rx (%)” value [2, 7] was −1%, the “Est. annual growth rate Post Rx” value [2, 7] was 50% and the “Change in GR Pre to On Rx (%)” value [2, 8] was −69%. For the same molecule, the “Change in GR Pre to post Rx” value [2, 8] was −79%, the “Est. annual growth rate On Rx (%)” value [2, 8] was 22% and the “Est. annual growth rate Post Rx” value [2, 8] was 12%. The “% Volume growth on Rx” value ([2]; Patient 1.2, 84 days on AR‐42, Left trigeminal Schwannoma) was −9%, the “% Volume growth on Rx” value [2, 9] was 26% and the “On Rx response” value [2, 9] was “PD (progressive disease (>20% increase in volume))”. The “Change in GR Pre to On Rx (%)” value [2, 10] was −54%, the “Change in GR Pre to post Rx” value [2, 10] was −11% and the “Est. annual growth rate On Rx (%)” value [2, 10] was −46%. For the same molecule, the “Est. annual growth rate Post Rx” value [2, 10] was −3%, the “Change in GR Pre to On Rx (%)” value [2, 11] was 122% and the “Change in GR Pre to post Rx” value [2, 11] was −6%. The “Est. annual growth rate On Rx (%)” value [2, 11] was 138%, the “Est. annual growth rate Post Rx” value [2, 11] was 10% and the “% Volume growth on Rx” value [2, 12] was 60%. The “On Rx response” value [2, 12] was “PD (progressive disease (>20% increase in volume))”, the “% Volume growth on Rx” value [2, 13] was −24% and the “On Rx response” value [2, 13] was “PR (partial response (>20% decrease in volume))”. The “% Volume growth on Rx” value ([2]; Patient 1.4, 275 days on AR‐42, Let foramen magnum Meningioma) was −19%, the “% Volume growth on Rx” value ([2]; Patient 1.4, 275 days on AR‐42, Right IAC Schwannoma) was 9% and the “% Volume growth on Rx” value ([2]; Patient 1.4, 275 days on AR‐42, Right anterior falx Meningioma) was 0%. For the same molecule, the “Change in GR Pre to On Rx (%)” value [2, 14] was −10%, the “Change in GR Pre to post Rx” value [2, 14] was 20% and the “Est. annual growth rate On Rx (%)” value [2, 14] was 92%. For the same molecule, the “Est. annual growth rate Post Rx” value [2, 14] was 122%, the “Change in GR Pre to On Rx (%)” value [2, 15] was −170% and the “Change in GR Pre to post Rx” value [2, 15] was −125%. The “Est. annual growth rate On Rx (%)” value [2, 15] was −37%, the “Est. annual growth rate Post Rx” value [2, 15] was 8% and the “Change in GR Pre to On Rx (%)” value [2, 16] was −158%. For the same molecule, the “Change in GR Pre to post Rx” value [2, 16] was −138%, the “Est. annual growth rate On Rx (%)” value [2, 16] was −30% and the “Est. annual growth rate Post Rx” value [2, 16] was −10%. The “Change in GR Pre to On Rx (%)” value [2, 17] was −133%, the “Est. annual growth rate On Rx (%)” value [2, 17] was 18% and the “Change in GR Pre to On Rx (%)” value [2, 18] was 0%. For the same molecule, the “Change in GR Pre to post Rx” value [2, 18] was 0%, the “Est. annual growth rate On Rx (%)” value [2, 18] was 0% and the “Est. annual growth rate Post Rx” value [2, 18] was 0%. The “% Volume growth on Rx” value [2, 19] was 104%, the “On Rx response” value [2, 19] was “PD (progressive disease (>20% increase in volume))” and the “Change in GR Pre to On Rx (%)” value [2, 20] was 41%. For the same molecule, the “Change in GR Pre to post Rx” value [2, 20] was −232%, the “Est. annual growth rate On Rx (%)” value [2, 20] was 241% and the “Est. annual growth rate Post Rx” value [2, 20] was −32%. The “% Volume growth on Rx” value ([2]; Patient 1.6, 58 days on AR‐42, Left IAC Schwannoma) was 15%, the “% Volume growth on Rx” value [2, 21] was 40% and the “On Rx response” value [2, 21] was “PD (progressive disease (>20% increase in volume))”. For the same molecule, the “Change in GR Pre to On Rx (%)” value [2, 22] was 64%, the “Change in GR Pre to post Rx” value [2, 22] was 32% and the “Est. annual growth rate On Rx (%)” value [2, 22] was 93%. For the same molecule, the “Est. annual growth rate Post Rx” value [2, 22] was 61%, the “Change in GR Pre to On Rx (%)” value [2, 23] was 187% and the “Est. annual growth rate On Rx (%)” value [2, 23] was 245%. The “% Volume growth on Rx” value ([2]; Patient 1.7, 10 days on AR‐42, Left IAC Schwannoma) was 4%, the “% Volume growth on Rx” value ([2]; Patient 1.7, 10 days on AR‐42, Left prepontine cistern Meningioma) was −9% and the “Change in GR Pre to On Rx (%)” value [2, 24] was 13%. For the same molecule, the “Est. annual growth rate On Rx (%)” value [2, 24] was 50%, the “Change in GR Pre to On Rx (%)” value [2, 25] was −120% and the “Est. annual growth rate On Rx (%)” value [2, 25] was −113%. The “Share of tumors with stable growth” value ([2]; estimated percent annual growth rates) was 20%, the “Meningiomas progressed on AR‐42” value ([2]; of 7 meningiomas) was “three” and the “Meningiomas stable or regressed on AR‐42” value ([2]; of 7 meningiomas) was “Four”. For the same molecule, the “VS progressed on AR‐42” value ([2]; of 8 VS) was “three”, the “VS stable on AR‐42” value ([2]; of 8 VS) was “Five” and the “Tumors with stable disease on AR‐42” value ([2]; of 15 evaluable tumors) was “eight”. For the same molecule, the “Share of tumors with partial response” value ([2]; of 15 tumors) was 7%, the “Decrease in volume of the tumor with partial response” value ([2]; on AR‐42) was 24% and the “Duration of partial response” value ([2]; posterior fossa meningioma of Patient 1.4) was 3 years. For the same molecule, the “Tumors that rebounded in growth rate (increased more than 20%) after termination” value [2, 26] was 4, the “Tumors with growth rate decreased after termination” value [2, 26] was 3 and the “Tumors with growth rate not changed after termination” value [2, 26] was 4. The “Tumors with increased growth rates (>20% increase)” value [2, 27] was “four”, the “Tumors with reduced growth rates (>20% decrease in growth rate)” value [2, 27] was “eight” and the “Tumors with stable growth rates (± <20% change)” value [2, 27] was “three”. For the same molecule, the “Median reduction in annual growth rate” value ([2]; pre‐treatment to on‐treatment, P = 0.259) was −54%, the IC50 ([3]; read-out: IC50, Ben‐Men‐1 cells) was 1000 nM and the IC50 ([3]; read-out: IC50 for meningiomas, previous in vitro studies) was about 1000 nM.
